Experiment: Toxicity liver stage against HepG2, at 10uM
Assay type: cell-based
Set-up: test concentration 10 uM, cell line HepG2-A16-CD81EGFP
Settings: human, HepG2-A16-CD81EGFP cells; read-out: INHIBITION
Procedure, shortened: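 Uninfected HepG2-A16-CD81EGFP cells, 3 × 10^3 per well, 1536-well, plated on prespotted compound at 10 μM final, parasite-free screening media added to match infected plates; puromycin 10 μM positive, DMSO 0.5% negative; run in parallel with 48 h PbLuc assay at 37 °C, 5% CO2; viability by CellTiter-Glo luminescence, normalized to controls.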

SMILES | cytotoxicity at 10 µM
CCc1ccc(CN2CCC3(CC(C(=O)NCC(C)C)=NO3)C2)o1 (stereo not given) | 6.46%
Cc1cccnc1N1CCN(Cc2cc(O)c3cccc(F)c3n2)CC1 | 2.2%
CCC1CN(C(=O)c2cncc(C)c2)CCC(=O)N1Cc1ccccc1 (stereo not given) | 9.33%
CO[C@@H]1CN(c2ccccc2)S(=O)(=O)[C@@]12CCNC2 | -2.64%
Cn1c(=O)oc2cc(Nc3nccnc3C#N)ccc21 | 2.14%
CN1CCC/C1=N\S(=O)(=O)c1ccc(NC(=O)c2cccs2)cc1 | -3.34%
COc1cccc2c1ccn2CCNC(C)=O | 1.89%
Cc1cc(C)nc(C2CCN(C(=O)c3cncnc3C)C2)n1 (stereo not given) | 5.16%
Cc1nc2n(n1)CC(NCC(=O)NCCCOC(C)C)CC2 (stereo not given) | -5.03%
O=C(NC1CC1)[C@H]1C[C@H]2OCC[C@H]2N(Cc2ccco2)C1 | 8.88%
CNS(=O)(=O)c1ccc(CNC(=O)c2cc(C)no2)cc1 | 5.12%
CC(C)n1nnc(CC(=O)NCC2(c3ccccc3F)CCCC2)n1 | -0.325%
CCc1nnsc1C(=O)N1CCCN(Cc2cnn(CC)c2)CC1 | -1.76%
CCNC(=O)O[C@H]1COCCN(c2nc3ccccc3s2)C1 | -3.04%
COc1cccc(CNc2cc(N3CCCC3CO)ncn2)n1 (stereo not given) | -12.5%
COc1ccc2c(C)c(C(=O)NC3CCN(S(C)(=O)=O)CC3)oc2c1 | 8.55%
c1cc(-c2cncnc2)cc(-c2ccn(CC3CCNC3)n2)c1 (stereo not given) | 5.54%
CCN1CCN(S(=O)(=O)N2CCc3ccccc3C2)[C@H]2CS(=O)(=O)C[C@H]21 | -4%
Cc1nc(CN2CCCC(c3cnccn3)C2)cs1 (stereo not given) | -4.18%
CN(Cc1ccco1)C[C@@H]1OC[C@H]2CN(Cc3nccs3)CC[C@H]21 | -5.46%
COc1cccc(CN2CC[C@H](c3nnc(-c4ccco4)o3)C2)c1 | -1.34%
Nc1nc2c(c(NCc3ccc(C(=O)N4CCCC4)cc3)n1)CCCC2 | 21.1%

SMILES | cytotoxicity at 10 µM
Cc1nn(C)c(Cl)c1C1CCCN1Cc1nc(-c2ccco2)no1 (stereo not given) | -11.8%
CC(NC(=O)c1cccs1)C(=O)NS(=O)(=O)c1ccc(C#N)cc1 (stereo not given) | 5.11%
Cn1cc(CN2CC[C@H]3OCC[C@@H](C(=O)Nc4cnccn4)[C@@H]3C2)cn1 | 4.12%
O=C(NCCCn1nc2ccccn2c1=O)NC1CCC(O)CC1 (stereo not given) | -12.8%
Cc1nn(C)c(N(C)C)c1CNCc1ccccc1CO | -8.84%
Cc1nc(CN(C)C2CCN(CC(=O)NC3CCOCC3)C2)no1 (stereo not given) | -7.15%
CN(C)CC(=O)N1CCC2(CC1)CN(c1ncccn1)CCO2 | -68.7%
Cc1nc(C2CCCN2Cc2ncc(C(C)C)o2)no1 (stereo not given) | 4.31%
CC1CN(C(=O)c2ccc(C(N)=O)cc2)c2ccc(F)cc2O1 (stereo not given) | 8.07%
CC(C)c1cc(C(=O)NCC(O)C2CCOCC2)nn1C(C)(C)C (stereo not given) | -9.55%
Cc1noc(C)c1CN(C)C(=O)C1CCCCN1S(C)(=O)=O (stereo not given) | 5.04%
COCC(O)CNC(=O)c1coc(COc2ccc3sc(C)nc3c2)n1 (stereo not given) | 10.8%
COCCN(C)C(=O)c1ccccc1-n1cccn1 | -4.57%
Cc1cccc(C(=O)N2CC[C@]3(C[C@H](OCc4ccccn4)CO3)C2)c1 | -70.9%
COCCC(=O)N1CCC(c2ccc3c(NC(C)C)n[nH]c3n2)C1 (stereo not given) | 0.691%
CC(CNC(=O)c1nnn(-c2ccccc2)c1C(F)(F)F)N(C)C (stereo not given) | 2.19%
CCCc1cc(=O)[nH]c2nnc(SCC(=O)NC(C)(C)C)n12 | 9.57%
COC(=O)CNc1cc(C(=O)NCC(F)(F)F)cc(F)c1C | 6.05%
c1coc(CN2CCC3(CC2)CC(N2CCCC2)CO3)c1 (stereo not given) | -11.9%
COc1cc(NC(=O)N(C)CCC2CC2)ncn1 | -1.3%
NS(=O)(=O)Cc1ccc(CNC(=O)NCC2CCOC2)cc1 (stereo not given) | 1.18%
CCOC(=O)NCc1nn(CCN2CCCC2)c(=O)c2ccccc12 | 9.66%

SMILES | cytotoxicity at 10 µM
CN1CCC2(COCCN(Cc3cccc(C#N)c3)C2)C1 (stereo not given) | 0.0422%
CCc1c(NCc2cccnc2)cnn1CC(C)C | -0.625%
c1ccc2c(c1)CN(c1ncnc3sc4c(c13)CCNC4)CCO2 | 5.08%
Cc1nonc1CN(C)Cc1nc(-c2cccc(F)c2F)oc1C | -2.71%
COc1ccc(C(=O)CCC(=O)NCc2ncc(C)s2)cc1F | -11.8%
COCCn1cnnc1CNc1cc(C)nc2c(C)c(C)nn12 | -0.715%
Cc1nccn1-c1ccc(NC(=O)C2CCCN2Cc2c[nH]cn2)cc1 (stereo not given) | -15.2%
Cc1cc(Cl)ccc1C(=O)N1C[C@H](C2CC2)[C@@H](N)C1 | -46.6%
COc1ccc(C2CCCN2C(=O)c2csc(NC(C)=O)n2)cc1 (stereo not given) | -5.82%
CCC=C(C)C(=O)NCCc1csc(N2CCCC2)n1 | 18.7%
CCN(Cc1ccc2c(c1)OCO2)Cc1nc2c(cnn2C)c(=O)[nH]1 | -21%
Cc1ccc(C(=O)N2CCN(c3ncnc4nc(N)ccc34)CC2)o1 | 7.55%
CC(C)OCCCN1CCCC(c2nc3ccccc3n2C(C)C)C1 (stereo not given) | -4.06%
CN1CCOC(c2cncc(CCC(N)=O)n2)C1 (stereo not given) | -2.86%
CC(=O)N(CCc1ccccc1)CC(=O)NC(C)(C)C#N | 8.06%
O=C(O)c1cc(S(=O)(=O)Nc2cc(Cl)ccc2F)cc2c1OCCO2 | -18.7%
CCOc1ccc(NC2CCN(C(C)C)C2=O)cn1 (stereo not given) | -17%
Cc1cnn(CC(=O)N2CCCN(c3nc(C)cs3)CC2)c1 | -4.71%
Cc1cc(C)nc(N2CC=C[C@H]2C(=O)NCc2ccc3c(c2)OCO3)n1 | 0.711%
O=c1c(NCCc2ccc(O)cc2)c(NCc2ccccn2)c1=O | -2.72%
Cc1ncccc1Oc1nccnc1C1CCN(C(C)C)CC1 | -6.05%
COCCN1C[C@@H]2[C@@H](OC)CCN(C(=O)Cc3ccccc3)[C@@H]2C1 | 3.5%

SMILES | cytotoxicity at 10 µM
O=C1OCCC1N1CCN(c2cnccn2)CC1 (stereo not given) | -0.0916%
CN(C)C(=O)CC1CC2(CCN(CC3CC3)CC2)c2cc(F)ccc21 (stereo not given) | 3.37%
Cc1cnn(CC2CN(Cc3nnc(C4CC4)o3)CCO2)c1 (stereo not given) | -11.8%
Cn1ccc(CN2CCC(CN3CCOCC3)CC2)cc1=O | -11%
CN(C)CCCNC(=O)CNC(=O)N1CCc2c([nH]c3ccccc23)C1 | 3.33%
CC(=O)c1ccc(NC(=O)C(C)Cn2cc(Br)cn2)cc1 (stereo not given) | 0.88%
CC(C)=CCC/C(C)=C/CC(C)(C)CNCc1ccco1 | -23.7%
COCCN1C[C@@H]2CC[C@H]1CN(Cc1cc(=O)c3cc(C)ccc3[nH]1)C2 | -5.31%
Cc1nn(C)c(N(C)C)c1CNCCCN(C(C)C)S(C)(=O)=O | 1.07%
O=C(Cc1cccs1)N1CC[C@H]2[C@@H]1CCC(=O)N2c1cccnc1 | 3.94%
Cc1ccc2[nH]c(CNC(=O)C3CC4(CCNCC4)CN3C)nc2c1C (stereo not given) | -9.66%
Cc1nnc([C@H]2C[C@H]3CN(C(=O)Cc4ccc(F)cc4)CC[C@@H]3O2)o1 | -104%
CC(C#N)CSc1ccccc1NCC(=O)Nc1ccc(F)cc1 (stereo not given) | 8.19%
Cc1nc2n(n1)CC(NCc1c(Cl)ccc3cccnc13)CC2 (stereo not given) | 0.0383%
O=C1CC2(CCN(Cc3ccsc3)C2)CN1c1ccc2c(c1)OCO2 (stereo not given) | -75%
O=C(NCCN1CCOC1=O)c1cnc(-c2cccnc2)nc1 | 0.611%
CC(=O)N1CCC(CSCc2ccco2)CC1 | 9.77%
Cc1cccc(CN2CCc3onc(CO)c3C2)n1 | 6.81%
Cc1cc(C)n(C2CCCN(C(=O)c3cc(C4CC4)on3)C2)n1 (stereo not given) | -1.11%
COc1ccc(CN2C[C@@H]3OCC(=O)N(Cc4nccn4C)[C@@H]3C2)cc1 | 4.24%
c1cn(-c2ccc(CN3CCCC3)cc2)c(-c2cc3n(n2)CCNC3)n1 | -14.3%
CCN(CC1CCOC1)C(=O)c1ccc(N2CCOCC2)c(F)c1 (stereo not given) | -2.45%

SMILES | cytotoxicity at 10 µM
COCC(=O)N1C[C@@H]2OCCN(Cc3c(C)noc3C)[C@@H]2C1 | -0.722%
CN1CCCC(N2CCN(c3nc4ccccn4c3C#N)CC2)C1 (stereo not given) | 1.52%
O=C(NCC(O)c1ccc(Cl)s1)c1ccoc1 (stereo not given) | -3.36%
CCOCc1ccccc1NC(=O)NCC(C)(O)c1ccsc1 (stereo not given) | -1.09%
CN(C)c1cc(C(=O)NCc2cccnc2-n2cncn2)ccn1 | 8.15%
NS(=O)(=O)CCNC(=O)c1nnn(-c2ccccc2)c1C1CC1 | -12.2%
CSc1ccc(CN(CCO)C(=O)CCc2ccc(O)cc2)cc1 | -0.711%
CSCCC(=O)N1CCCN(Cc2cnn(C(C)C)c2)CC1 | -25.3%
Cc1cccc(CN2C[C@@H]3COC[C@]3(CNC(=O)N3CCCC3)C2)n1 | 1.05%
Cc1cnn(CC2CCCN2C(=O)CN(C)C2CC2)c1 (stereo not given) | 3.63%
Cc1cc(F)ccc1S(=O)(=O)NCc1cccc(C(=O)N2CCCC2)c1 | -1.2%
COCC(C)N(C)C(=O)NC1CCN(S(C)(=O)=O)CC1 (stereo not given) | 5.36%
CCc1cnc(N)nc1NCCc1ccc(OC)cc1OC | 3.29%
Cc1ccc(CN2CCc3nc(C(C)C)nc(O)c3CC2)s1 | 0.913%
CN(C)CC(=O)N1CCCCC1c1nc(N)ncc1-c1ccccc1 (stereo not given) | -0.155%
O=c1n(Cc2ccccc2F)nc2ncccn12 | -4.49%
CC1CN(C(=O)c2cscn2)c2ccccc2S1 (stereo not given) | 6.43%
COc1cc(OC)cc(C(=O)NCCCNc2ncccn2)c1 | -11.1%
COCC1c2nnn(C)c2CCN1C(=O)Cc1ccccn1 (stereo not given) | -97.1%
CCn1cc(CN(C)S(=O)(=O)c2ccc(Cl)cc2)cn1 | 3.77%
O=C(Nc1cc(-c2cccnc2)no1)C1CCCCC1 | 0.171%
Cc1cc(Cl)ccc1C(=O)N[C@H]1CN(S(C)(=O)=O)C[C@@H]1C1CC1 | 8.9%

Reference: ChEMBL document CHEMBL4513216, “Probing the Open Global Health Chemical Diversity Library for Multistage-Active Starting Points for Next-Generation Antimalarials” (ACS Infect Dis, 2020)
